For data set [1], the target named is T1, rSsa2p (Candida albicans, UniProt P46587). The data set can be described thus: Limited thermolysin proteolysis of cross-linked rSsa2p–BHst 5 complexes. The data set is classed as binding. To be noted: thermolysin 5 μg ml^−1, 30°C, 1 h; silver-stained 15% SDS-PAGE.
Data set [2] concerns C. albicans. Nature of the data set: Candidacidal assay of Hst 5. The class given is cell-based, Candida albicans. The essentials: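 Strains (integrated at RP10 in ssa2Δ background) grown overnight in YPD with uridine 50 μg ml−1 at 30°C, washed twice in 10 mM NaPB, resuspended to 10^6 cells ml−1. Exposed to 15 μM Hst 5, 1 h, 30°C, 250 r.p.m. Diluted, 500 cells plated on YPD agar, 48 h room temperature. Percent death versus buffer-only cells. Three independent transformants per mutant; each assay repeated ≥3 times.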

Data set [3] deals with C. albicans. Nature of the data set: Hst 5 translocation assay. The class given is cell-based, Candida albicans. The essentials:
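Early log-phase cells (1 × 10^8) were washed twice and suspended in 1 ml 10 mM NaPB, then given biotinylated Hst 5 (15 μM final) for 30 min at room temperature. Washed cells were pelleted at 3 300 g, 4°C, glass-bead disrupted and spun 15 700 g, 10 min. Cytosolic protein (10 μg) was separated by 16% Tricine SDS-PAGE, blotted with streptavidin-HRP, detected by ECL and quantified densitometrically. Means ± standard errors of triplicate independent assays.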

In data set [4] the target is T1, rSsa2p. Nature of the data set: FPLC gel filtration determination of dissociation constants. The class given is binding.
The test system of a further data set is Candida albicans. The note with it: cited from earlier work.
The conditions of data set [5]: ref Li et al., 2006; cited from earlier work.
The subject of another data set is human tissues. To be noted: discussion statement without its own reference; cited from earlier work.
The next data set relates to C. albicans Ssa2p. To be noted: ref Li et al., 2006; cited from earlier work.
The test system of the next data set is yeast cells. The note with it: ref Koshlukova et al., 2000; Vylkova et al., 2007; cited from earlier work.
The next data set relates to DnaK. To be noted: 2001, cited from earlier work; for binding by bacterial DnaK related to uptake and killing: ref Kragol et al.

Entries after “also recorded” stand apart in the source; their conditions may differ. Where no end group is shown, it is not given here.

T1 sequence (P46587 whole entry): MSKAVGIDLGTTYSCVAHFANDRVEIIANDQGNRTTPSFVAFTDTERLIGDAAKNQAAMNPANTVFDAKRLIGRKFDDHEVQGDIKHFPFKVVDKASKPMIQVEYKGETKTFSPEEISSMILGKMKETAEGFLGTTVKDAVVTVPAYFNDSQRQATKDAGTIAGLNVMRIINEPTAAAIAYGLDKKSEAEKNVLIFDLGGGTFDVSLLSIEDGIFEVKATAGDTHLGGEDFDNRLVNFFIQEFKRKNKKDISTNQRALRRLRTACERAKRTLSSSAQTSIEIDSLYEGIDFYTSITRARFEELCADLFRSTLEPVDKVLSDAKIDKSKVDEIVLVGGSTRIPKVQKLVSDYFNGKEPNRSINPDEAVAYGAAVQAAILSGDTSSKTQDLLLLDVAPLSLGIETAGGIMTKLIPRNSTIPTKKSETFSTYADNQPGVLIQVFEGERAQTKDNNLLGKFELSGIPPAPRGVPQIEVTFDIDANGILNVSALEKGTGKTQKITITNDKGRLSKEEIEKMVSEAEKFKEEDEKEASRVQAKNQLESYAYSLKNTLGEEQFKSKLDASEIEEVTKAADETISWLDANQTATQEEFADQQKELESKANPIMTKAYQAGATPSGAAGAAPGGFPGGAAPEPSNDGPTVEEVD

Take `C[C@H](NC(=O)[C@H](Cc1cnc[nH]1)NC(=O)[C@H](CO)NC(=O)[C@@H](N)CC(=O)O)C(=O)N[C@@H](CCCCN)C(=O)N[C@@H](CCCNC(=N)N)C(=O)N[C@@H](Cc1cnc[nH]1)C(=O)N[C@@H](Cc1cnc[nH]1)C(=O)NCC(=O)N[C@@H](Cc1ccc(O)cc1)C(=O)N[C@@H](CCCCN)C(=O)N[C@@H](CCCNC(=N)N)C(=O)N[C@@H](CCCCN)C(=O)N[C@@H](Cc1ccccc1)C(=O)N[C@@H](Cc1cnc[nH]1)C(=O)N[C@@H](CCC(=O)O)C(=O)N[C@@H](CCCCN)C(=O)N[C@@H](Cc1cnc[nH]1)C(=O)N[C@@H](Cc1cnc[nH]1)C(=O)N[C@@H](CO)C(=O)N[C@@H](Cc1cnc[nH]1)C(=O)N[C@@H](CCCNC(=N)N)C(=O)NCC(=O)N[C@@H](Cc1ccc(O)cc1)C(=O)O` [Hst 5, Histatin 5]: at rSsa2p [1], the “effect of binding on thermolysin digestion sites of rSsa2p” value is “substantially alters available thermolysin digestion sites exposed for enzymatic cleavage”. Further, the “reduction in cellular killing, Ssa2 150−156 mutant strain” value in the data set with C. albicans [2] (P1 mutant Ssa2(150−156A3) as printed, 15 μM Hst 5, 1 h at 30°C) was “approximately 20%”. Further, the “loss of killing function, Ssa2(150−156A4) strain” value in the data set with C. albicans [2] (P1 mutant, result in words, 15 μM Hst 5, 1 h at 30°C) is on record as “mild to moderate loss of function”. The “killing, Ssa2(334−338A3) strain” value with C. albicans [2] (T2 mutant with defective cell wall secretion of Ssa2p, 15 μM Hst 5, 1 h at 30°C) is “reduced Hst 5 translocation and killing to levels of the ssa2Δ knockout; also recorded: significant loss of cytotoxic and transport functions”. Besides, in the data set on C. albicans [2] (downstream T1 mutant, 15 μM Hst 5, 1 h at 30°C), the “killing, Ssa2(131−135A3) strain” value was “reduced, but did not prevent Hst 5 killing and intracellular uptake; also recorded: mild to moderate loss of function”. In addition, in the data set with C. albicans [2] (spot 32 region, data not shown), the “effect of mutations within Ssa2(342–355) on killing” value is “did not alter Hst 5 killing or translocation”. Besides, in the data set on C. albicans [3] (BHst 5 15 μM, NaPB, room temperature), the “time course of translocation” value is on record as “Translocation happens very rapidly following only 5 min incubation; also recorded: the majority of Hst 5 is translocated intracellularly after 30 min”. For the same molecule, in the data set on C. albicans [3] (P1 mutant Ssa2(150−156A3) as printed, BHst 5 15 μM), the “reduction in Hst 5 translocation, Ssa2 150−156 mutant strain” value is recorded as “approximately 20%”. Further, the “intracellular translocation, Ssa2(334−338A3) strain” value with C. albicans [3] (T2 mutant with defective cell wall secretion of Ssa2p, BHst 5 15 μM) is “reduced Hst 5 translocation and killing to levels of the ssa2Δ knockout”. The “intracellular translocation, Ssa2(131−135A3) strain” value with C. albicans [3] (downstream T1 mutant, BHst 5 15 μM) was “reduced, but did not prevent Hst 5 killing and intracellular uptake”. The “effect of mutations within Ssa2(342–355) on translocation” value in the data set with C. albicans [3] (spot 32 region, data not shown) was “did not alter Hst 5 killing or translocation”. For the same molecule, the “uptake in Ssa2p deletion mutants” value in the data set with C. albicans [3] (ssa2Δ) was “reduced but measurable uptake”. Besides, on rSsa2p [4] (gel filtration with ATP or ADP), the “competition for nucleotide binding sites in Ssa2p” value was “does not compete for nucleotide binding sites in Ssa2p”. Further, at rSsa2p [4] (presence of nucleotides, gel filtration), the “fold improvement of binding affinity by nucleotides” value is 10 -fold. For the same molecule, the “resistance of SSA1 knockouts to Hst 5” value in the data set with Candida albicans (SSA1 knockout, ref Li et al., 2006) is recorded as “only mildly resistant”. The “intracellular uptake and killing in C. albicans SSA2 deletion mutants” value with Candida albicans (SSA2 deletion, ref Li et al., 2006) is “significantly reduced”. Moreover, in the data set on Candida albicans (associated with oral candidiasis, background statement without its own reference), the “fungicidal activity for Candida albicans and other fungal pathogens” value is reported as “strongly fungicidal”. For the same molecule, in the data set with Candida albicans (pre-treatment of cells, ref Zhu et al., 2006), the “inhibition of Hst 5 killing by drugs blocking endocytosis” value is recorded as “inhibited by pre-treatment of cells with drugs blocking endocytosis”. For the same molecule, the salt sensitivity entry in the data set with Candida albicans (ref Dong et al., 2003, Jang et al., 2008) is “salt sensitive”. Moreover, the self-aggregation entry in [5] is given as “high propensity for self-aggregation”. For the same molecule, the “toxicity to human tissues” value with human tissues is reported as “without being toxic to human tissues”. Further, in the data set on C. albicans Ssa2p, the “association with Ssa2p compared with Ssa1p” value was “stronger association”. Further, the “selective leakage of intracellular ions and ATP” value with yeast cells was “induces selective leakage of intracellular ions and ATP from yeast cells”.

For “drosocin: cationic antimicrobial peptide (GKPRPYSPRPTSHPRPIRV; ends and bridges not checked; UniProt P36193 22-40, looked up)”, the “binding by bacterial DnaK related to uptake and killing” value in the data set with DnaK is “shown to be related to their intracellular uptake and killing functions”.

Turning to human β defensin 2, the “killing of candidal cells via uptake mechanism involving Ssa proteins” value in the data set with Candida albicans (ref Vylkova et al., 2006) is “can kill candidal cells”.

On to “pyrrhocoricin: cationic antimicrobial peptide (VDKGSYLPRPTPPRPIYNRN; ends and bridges not checked; UniProt P37362 1-20, looked up)”, for which the “binding by bacterial DnaK related to uptake and killing” value with DnaK is “shown to be related to their intracellular uptake and killing functions”. In addition, the “probable interaction site on DnaK” value in the data set on DnaK (ref Otvos et al., 2000, Kragol et al.) is listed as “C-terminal variable region of the lid domain outside the conventional peptide binding region”.

The values above are taken from PMC2643122 (Molecular Microbiology, 2008).
